Test results from ChEMBL document CHEMBL4765319, “Identification of a new series of flavopiridol-like structures as kinase inhibitors with high cytotoxic potency” (Eur J Med Chem, 2020).

Assays:
SK-OV-3 = assay: Antiproliferative activity against human SKOV3 cells assessed as reduction in cell viability incubated for 72 hrs by CellTiter-Blue fluorescence assay; conditions: SK-OV-3, 72 h
[1] = target: T1, CDK2/Cyclin A2 (Homo sapiens) (UniProt P24941+P20248); assay: Inhibition of human CDK2/cyclin A assessed as residual activity at 10 uM in presence of ATP by ADP-glo luminescent assay relative to control; format: protein-complex assay
Method in brief: (§1)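 Human kinases assayed by ADP-Glo luminescence with 10 μM ATP, compound at 10 or 1 μM. Activity is expressed as % of maximal activity relative to a DMSO control, mean n = 2.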

[2] = target: T1, CDK2/Cyclin A2 (Homo sapiens); assay: Inhibition of human CDK2/cyclin A assessed as residual activity at 1 uM in presence of ATP by ADP-glo luminescent assay relative to control; format: protein-complex assay
Method in brief: as §1

[3] = target: T2, Cyclin-dependent kinase 5/CDK5 activator 1 (Homo sapiens) (UniProt Q00535+Q15078); assay: Inhibition of human CDK5/p25 assessed as residual activity at 10 uM in presence of ATP by ADP-glo luminescent assay relative to control; format: protein-complex assay
T2 sequence (Q00535 whole entry): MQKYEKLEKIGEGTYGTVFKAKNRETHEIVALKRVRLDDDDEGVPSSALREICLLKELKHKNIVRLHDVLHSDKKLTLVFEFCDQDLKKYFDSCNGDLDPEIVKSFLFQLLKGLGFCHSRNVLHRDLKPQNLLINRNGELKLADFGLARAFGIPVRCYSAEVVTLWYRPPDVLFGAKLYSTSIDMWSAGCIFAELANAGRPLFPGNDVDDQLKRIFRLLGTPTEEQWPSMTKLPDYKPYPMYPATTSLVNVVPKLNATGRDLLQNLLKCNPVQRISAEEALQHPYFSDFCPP
T2 sequence (Q15078 99-307 partner limits assumed): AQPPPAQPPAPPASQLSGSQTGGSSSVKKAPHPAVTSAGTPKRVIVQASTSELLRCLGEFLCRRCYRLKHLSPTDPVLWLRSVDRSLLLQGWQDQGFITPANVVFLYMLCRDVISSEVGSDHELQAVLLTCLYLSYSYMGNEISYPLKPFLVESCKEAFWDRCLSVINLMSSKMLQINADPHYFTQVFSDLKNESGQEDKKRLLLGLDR
Method in brief: as §1

[4] = target: T2, Cyclin-dependent kinase 5/CDK5 activator 1 (Homo sapiens); assay: Inhibition of human CDK5/p25 assessed as residual activity at 1 uM in presence of ATP by ADP-glo luminescent assay relative to control; format: protein-complex assay
Method in brief: as §1

[5] = target: T3, CDK9/cyclin T1 (Homo sapiens) (UniProt O60563+P50750); assay: Inhibition of human CDK9/cyclin T assessed as residual activity at 10 uM in presence of ATP by ADP-glo luminescent assay relative to control; format: protein-complex assay
Method in brief: as §1

[6] = target: T3, CDK9/cyclin T1 (Homo sapiens); assay: Inhibition of human CDK9/cyclin T assessed as residual activity at 1 uM in presence of ATP by ADP-glo luminescent assay relative to control; format: protein-complex assay
Method in brief: as §1

[7] = target: T4, Glycogen synthase kinase-3 beta (Homo sapiens, UniProt P49841); assay: Inhibition of human GSK3beta assessed as residual activity at 10 uM in presence of ATP by ADP-glo luminescent assay relative to control
Method in brief: as §1
Target sequence in this assay (P49841 whole entry, looked up): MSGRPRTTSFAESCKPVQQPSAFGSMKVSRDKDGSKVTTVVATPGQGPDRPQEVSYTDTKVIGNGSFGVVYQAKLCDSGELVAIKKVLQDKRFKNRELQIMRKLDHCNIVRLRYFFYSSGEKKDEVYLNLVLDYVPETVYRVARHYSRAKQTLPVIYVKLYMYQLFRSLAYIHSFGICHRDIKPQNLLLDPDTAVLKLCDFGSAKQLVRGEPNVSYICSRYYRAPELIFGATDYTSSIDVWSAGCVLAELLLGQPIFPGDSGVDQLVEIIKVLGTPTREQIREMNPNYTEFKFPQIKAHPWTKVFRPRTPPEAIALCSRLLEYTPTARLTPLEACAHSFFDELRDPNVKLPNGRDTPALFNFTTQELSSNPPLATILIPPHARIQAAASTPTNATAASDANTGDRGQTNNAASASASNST

[8] = target: T4, Glycogen synthase kinase-3 beta; assay: Inhibition of human GSK3beta assessed as residual activity at 1 uM in presence of ATP by ADP-glo luminescent assay relative to control
Method in brief: as §1
Target sequence in this assay (P49841 whole entry, looked up): as above

Leishmania major [9] = assay: Inhibition of Leishmania major CK1 assessed as residual activity at 10 uM in presence of ATP by ADP-glo luminescent assay relative to control
Leishmania major [10] = assay: Inhibition of Leishmania major CK1 assessed as residual activity at 1 uM in presence of ATP by ADP-glo luminescent assay relative to control
Plasmodium falciparum [11] = assay: Inhibition of Plasmodium falciparum GSK3 assessed as residual activity at 10 uM in presence of ATP by ADP-glo luminescent assay relative to control
Method in brief: (§2)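 Recombinant P. falciparum GSK3, bacterially expressed, in buffer A (10 mM MgCl2, 1 mM EGTA, 1 mM DTT, 25 mM Tris-HCl pH 7.5, 50 μg/ml heparin). Substrate 0.010 μg/μl GS-1 peptide, 10 μM ATP, ADP-Glo luminescence. Compound at 10 or 1 μM; % residual activity vs DMSO control, mean n = 2.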

Plasmodium falciparum [12] = assay: Inhibition of Plasmodium falciparum GSK3 assessed as residual activity at 1 uM in presence of ATP by ADP-glo luminescent assay relative to control
Method in brief: as §2

Sus scrofa [13] = organism: Sus scrofa; assay: Inhibition of porcine CK1delta/epsilon assessed as residual activity at 10 uM in presence of ATP by ADP-glo luminescent assay relative to control
Sus scrofa [14] = organism: Sus scrofa; assay: Inhibition of porcine CK1delta/epsilon assessed as residual activity at 1 uM in presence of ATP by ADP-glo luminescent assay relative to control
Sus scrofa [15] = organism: Sus scrofa; assay: Inhibition of porcine GSK3alpha/beta assessed as residual activity at 10 uM in presence of ATP by ADP-glo luminescent assay relative to control
Method in brief: (§3)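 Porcine brain GSK3α/β, native and affinity-purified. Assayed by ADP-Glo luminescence with 10 μM ATP and 0.010 μg/μl GS-1 peptide substrate. Buffer A: 10 mM MgCl2, 1 mM EGTA, 1 mM DTT, 25 mM Tris-HCl pH 7.5, 50 μg/ml heparin. Compound tested at 10 or 1 μM. Result is % of maximal activity versus DMSO control, mean of n = 2.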

Sus scrofa [16] = organism: Sus scrofa; assay: Inhibition of porcine GSK3alpha/beta assessed as residual activity at 1 uM in presence of ATP by ADP-glo luminescent assay relative to control
Method in brief: as §3

CDK2/Cyclin A2 = CDK2/Cyclin A2 (Homo sapiens, UniProt P24941); assay: Inhibition of human CDK2/cyclin A in presence of ATP by ADP-glo luminescent assay; format: protein-complex assay
Method in brief: (§4)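 Human kinases tested over roughly 0.0003–10 μM by ADP-Glo luminescence with 10 μM ATP, in duplicate. IC50 is taken from dose-response curves.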

[17] = target: Cyclin-dependent kinase 5/CDK5 activator 1 (Homo sapiens, UniProt Q00535); assay: Inhibition of human CDK5/p25 in presence of ATP by ADP-glo luminescent assay; format: protein-complex assay
Sequence of Cyclin-dependent kinase 5/CDK5 activator 1 (Q00535 whole entry): as the sequence (Q00535 whole entry) above
Sequence of Cyclin-dependent kinase 5/CDK5 activator 1 (Q15078 whole entry, further chain): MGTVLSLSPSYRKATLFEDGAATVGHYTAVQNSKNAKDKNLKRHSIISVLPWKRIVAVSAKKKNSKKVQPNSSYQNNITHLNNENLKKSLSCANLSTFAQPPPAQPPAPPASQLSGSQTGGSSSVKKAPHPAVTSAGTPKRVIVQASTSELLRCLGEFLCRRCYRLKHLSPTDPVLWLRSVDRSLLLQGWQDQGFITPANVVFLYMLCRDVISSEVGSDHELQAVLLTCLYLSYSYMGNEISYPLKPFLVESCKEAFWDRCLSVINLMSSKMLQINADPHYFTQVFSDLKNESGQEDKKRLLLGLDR
Method in brief: as §4

CDK9/cyclin T1 = CDK9/cyclin T1 (Homo sapiens, UniProt P50750); assay: Inhibition of human CDK9/cyclin T in presence of ATP by ADP-glo luminescent assay; format: protein-complex assay
Sequence of CDK9/cyclin T1 (O60563 whole entry): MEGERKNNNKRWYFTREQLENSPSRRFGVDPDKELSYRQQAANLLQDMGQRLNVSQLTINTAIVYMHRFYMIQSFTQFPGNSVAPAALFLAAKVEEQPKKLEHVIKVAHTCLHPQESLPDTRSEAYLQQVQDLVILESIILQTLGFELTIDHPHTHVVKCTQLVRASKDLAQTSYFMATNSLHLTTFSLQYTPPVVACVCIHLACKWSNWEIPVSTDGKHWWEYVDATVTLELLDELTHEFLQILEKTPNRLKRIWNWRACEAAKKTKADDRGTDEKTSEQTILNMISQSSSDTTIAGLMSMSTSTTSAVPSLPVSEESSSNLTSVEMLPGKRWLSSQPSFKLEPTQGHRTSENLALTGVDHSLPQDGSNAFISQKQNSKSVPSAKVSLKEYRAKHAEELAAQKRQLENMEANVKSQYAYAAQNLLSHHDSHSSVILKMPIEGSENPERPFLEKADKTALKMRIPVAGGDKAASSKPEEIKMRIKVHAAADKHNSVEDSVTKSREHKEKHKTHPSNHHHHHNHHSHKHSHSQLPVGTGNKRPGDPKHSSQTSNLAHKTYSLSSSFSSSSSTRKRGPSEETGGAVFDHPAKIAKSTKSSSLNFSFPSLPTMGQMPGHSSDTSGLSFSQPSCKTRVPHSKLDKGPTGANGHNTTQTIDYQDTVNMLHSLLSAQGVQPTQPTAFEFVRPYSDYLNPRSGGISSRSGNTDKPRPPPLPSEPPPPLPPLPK
Sequence of CDK9/cyclin T1 (P50750 whole entry): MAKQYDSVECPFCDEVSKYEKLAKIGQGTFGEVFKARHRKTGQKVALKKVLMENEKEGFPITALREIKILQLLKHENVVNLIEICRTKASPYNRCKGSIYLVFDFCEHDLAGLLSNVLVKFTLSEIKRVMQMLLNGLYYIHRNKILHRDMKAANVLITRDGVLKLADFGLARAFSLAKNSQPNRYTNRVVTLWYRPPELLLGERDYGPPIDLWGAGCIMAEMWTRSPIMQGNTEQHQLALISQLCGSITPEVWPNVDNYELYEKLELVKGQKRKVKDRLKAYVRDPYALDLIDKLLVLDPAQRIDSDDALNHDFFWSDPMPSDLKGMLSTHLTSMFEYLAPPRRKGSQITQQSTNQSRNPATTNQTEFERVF
Method in brief: as §4

[18] = target: T4, Glycogen synthase kinase-3 beta; assay: Inhibition of human GSK3beta in presence of ATP by ADP-glo luminescent assay
Method in brief: as §4
Target sequence in this assay (P49841 whole entry): as the sequence (P49841 whole entry, looked up) above

PC-3 = assay: Antiproliferative activity against human PC-3 cells assessed as reduction in cell viability incubated for 72 hrs by CellTiter-Blue fluorescence assay; conditions: PC-3, 72 h
NCI-N87 = assay: Antiproliferative activity against human NCI-N87 cells assessed as reduction in cell viability incubated for 72 hrs by CellTiter-Blue fluorescence assay; conditions: NCI-N87, 72 h
SK-BR-3 = assay: Antiproliferative activity against human SK-BR-3 cells assessed as reduction in cell viability incubated for 72 hrs by CellTiter-Blue fluorescence assay; conditions: SK-BR-3, 72 h
HCT-116 = assay: Antiproliferative activity against human HCT-116 cells assessed as reduction in cell viability incubated for 72 hrs by CellTiter-Blue fluorescence assay; conditions: HCT-116, 72 h
MIA PaCa-2 = assay: Antiproliferative activity against human MIA PaCa-2 cells assessed as reduction in cell viability incubated for 72 hrs by CellTiter-Blue fluorescence assay; conditions: MIA PaCa-2, 72 h
K562 = assay: Antiproliferative activity against human K562 cells assessed as reduction in cell viability incubated for 72 hrs by CellTiter-Blue resazurin fluorescence assay; conditions: K562, 72 h

## CN1CC=C(c2c(O)cc(O)c3c(=O)cc(-c4ccc(Sc5ncccn5)cc4Cl)oc23)CC1
SK-OV-3
  IC50: > 10000 nM

## CN1CC=C(c2c(O)cc(O)c3c(=O)cc(-c4ccc(Sc5ccc(C(=O)NO)cn5)cc4)oc23)CC1
SK-OV-3
  IC50: > 10000 nM

## COC(=O)[C@H](CO)NC(=O)[C@H](CSc1ccc(-c2cc(=O)c3c(O)cc(O)c(C4=CCN(C)CC4)c3o2)cc1)NC(=O)OCc1ccccc1
SK-OV-3
  IC50: 4300 nM

## CN1CC=C(c2c(O)cc(O)c3c(=O)cc(-c4ccc(Sc5nc(-c6ccccc6)c[nH]5)cc4)oc23)CC1
[1]
  Activity: 14%
[2]
  Activity: 33%
[3]
  Activity: 5%
[4]
  Activity: 10%
[5]
  Activity: 0%
[6]
  Activity: 2%
[7]
  Activity: 6%
[8]
  Activity: 25%
Leishmania major [9]
  Activity: 54%
Leishmania major [10]
  Activity: 88%
Plasmodium falciparum [11]
  Activity: > 100%
Plasmodium falciparum [12]
  Activity: > 100%
Sus scrofa [13]
  Activity: 43%
Sus scrofa [14]
  Activity: 78%
Sus scrofa [15]
  Activity: 11%
Sus scrofa [16]
  Activity: 53%
CDK2/Cyclin A2
  IC50: 469 nM
[17]
  IC50: 195 nM
CDK9/cyclin T1
  IC50: 9 nM
[18]
  IC50: 356 nM
PC-3
  IC50: 243 nM
SK-OV-3
  IC50: 295 nM
NCI-N87
  IC50: 4800 nM
SK-BR-3
  IC50: 352 nM
HCT-116
  IC50: 173 nM
MIA PaCa-2
  IC50: 448 nM
K562
  IC50: 300 nM

## CN1CC=C(c2c(O)cc(O)c3c(=O)cc(-c4ccc(Sc5nc6ccccc6o5)cc4)oc23)CC1
SK-OV-3
  IC50: 2000 nM

## CN1CC=C(c2c(O)cc(O)c3c(=O)cc(-c4ccc(Sc5nc6ccccc6n5C)cc4)oc23)CC1
[1]
  Activity: 25%
[2]
  Activity: 51%
[3]
  Activity: 26%
[4]
  Activity: 41%
[5]
  Activity: -4%
[6]
  Activity: -2%
[7]
  Activity: -3%
[8]
  Activity: 31%
Leishmania major [9]
  Activity: 57%
Leishmania major [10]
  Activity: 68%
Plasmodium falciparum [11]
  Activity: 79%
Plasmodium falciparum [12]
  Activity: 80%
Sus scrofa [13]
  Activity: 41%
Sus scrofa [14]
  Activity: 83%
Sus scrofa [15]
  Activity: 8%
Sus scrofa [16]
  Activity: 41%
CDK2/Cyclin A2
  IC50: 349 nM
[17]
  IC50: 284 nM
CDK9/cyclin T1
  IC50: 14 nM
[18]
  IC50: 160 nM
PC-3
  IC50: 276 nM
SK-OV-3
  IC50: 344 nM
NCI-N87
  IC50: 391 nM
SK-BR-3
  IC50: 249 nM
HCT-116
  IC50: 219 nM
MIA PaCa-2
  IC50: 361 nM
K562
  IC50: 345 nM

## COc1ccc2[nH]c(Sc3ccc(-c4cc(=O)c5c(O)cc(O)c(C6=CCN(C)CC6)c5o4)cc3)nc2c1
SK-OV-3
  IC50: 1200 nM

## CN1CC=C(c2c(O)cc(O)c3c(=O)cc(-c4ccc(Sc5ccc6ccccc6n5)cc4)oc23)CC1
SK-OV-3
  IC50: 3800 nM

## CC(=O)OC[C@@H]1O[C@@H](Sc2ccc(-c3cc(=O)c4c(O)cc(O)c(C5=CCN(C)CC5)c4o3)cc2)[C@@H](OC(C)=O)[C@H](OC(C)=O)[C@@H]1OC(C)=O
SK-OV-3
  IC50: 2870 nM

## CN1CC=C(c2c(O)cc(O)c3c(=O)cc(-c4ccc(SCCC(=O)NOC5CCCCO5)cc4)oc23)CC1 (stereo not drawn)
SK-OV-3
  IC50: 6850 nM

## CN1CC=C(c2c(O)cc(O)c3c(=O)cc(-c4ccc(Sc5ccc(C(=O)O)cn5)cc4)oc23)CC1
SK-OV-3
  IC50: > 10000 nM
